Experimental data pooled from the literature.
Compare with care: the assays were run in different laboratories.
Target: Ephrin type-A receptor 7 (EPHA7, Homo sapiens, UniProt Q15375)

| Structure (SMILES) | test | conditions | remaining binding |
| --- | --- | --- | --- |
| O=C(c1ccc(Nc2ncc(Cl)c(-c3cc4ccccc4s3)n2)cc1)N1CCC(N2CCCC2)CC1 | binding, competition with immobilised ligand | 1 µM | 49% |
| N#CC1(c2ccccn2)CCN(Cc2cc(C(=O)N3CCCC3)c(=O)n3ccccc23)CC1 | cell-free assay, competition with immobilised ligand | 1 µM | 100% |
| O=C(NCC1CCOCC1)c1n[nH]cc1NC(=O)c1c(F)cccc1F | binding, competition with immobilised ligand | 1 µM | 97% |
| CN(C)C(=O)Cn1cc(-c2nc([C@@](C)(c3ccc(-c4cnc(N)nc4)cc3)C3CC3)no2)cn1 | cell-free assay, competition with immobilised ligand | 1 µM | 98% |
| N[C@@H]1CCN(c2nccc(-c3cnn4ncccc34)n2)C1 | binding | 1 µM | 91% |
| CN(C)C(=O)Cn1cc(-c2nc(C3(c4ccc(-c5cnc(N)nc5)cc4)CC3)no2)cn1 | cell-free assay, competition with immobilised ligand | 1 µM | 92% |
| Nc1ncc2c(n1)-c1c([nH]c3ccc(C#CC4CC4)cc13)CCCC2 | binding, competition with immobilised ligand | 1 µM | 100% |
| COc1ncc2cc3ccccc3nc2c1C#N | cell-free assay, competition with immobilised ligand | 5 µM | 95% |
| Cn1cc(Cl)c2c(Oc3c(F)cc(Nc4cc(Cl)nc(N)n4)cc3F)ccnc21 | cell-free assay, competition with immobilised ligand | 0.1 µM | 96% |
| Cc1cnc(Nc2ccc(C(=O)N3CCC(N4CCCC4)CC3)cc2)nc1-c1cc2ccccc2s1 | binding, competition with immobilised ligand | 1 µM | 67% |
| c1cnn2ncc(-c3ccnc(N4CCC45COC5)n3)c2c1 | binding | 1 µM | 93% |
| CS(=O)(=O)N1CCCC(NC(=O)[C@H](CCC2CCCCC2)NC(=O)c2ccc(CNc3ncnc4c3nnn4-c3ccccc3)cc2)C1 (some centres unmarked) | cell-free assay, competition with immobilised ligand | 0.1 µM | 98% |
| COc1ccnn2ncc(-c3ccnc(N(C)C)n3)c12 | binding | 1 µM | 93% |
| COc1cnc(Nc2cccc(S(N)(=O)=O)c2)nc1N1CCN(c2ccccc2)CC1 | binding, competition with immobilised ligand | 1 µM | 86% |
| CN(C)c1ncc(F)c(-c2cnn3ncccc23)n1 | binding | 1 µM | 100% |
| c1cncc(-c2cccc(Nc3nccc(NC4CCCCC4)n3)c2)c1 | binding, competition with immobilised ligand | 10 µM | 100% |
| F[C@@H]1CCN(c2nccc(-c3cnn4ncccc34)n2)C1 | binding | 1 µM | 100% |
| O=C(c1ccc(Nc2ncc(Cl)c(-c3ccc(Cl)s3)n2)cc1)N1CCC(N2CCCC2)CC1 | binding, competition with immobilised ligand | 1 µM | 56% |
| CN(C)c1nccc(-c2cnc3ncccn23)n1 | binding | 1 µM | 68% |
| O=C1NC(c2ccccn2)Sc2ccccc21 (centres unmarked) | cell-free assay, competition with immobilised ligand | 1 µM | 72% |
